# Data from the RNAGym collection of RNA variant scans (doi:10.1126/science.aae0568).
# Variants at the floor of the assay were thinned out.
# B1: tRNA (parent)
# chain: GUUCCGUUGGCGUAAUGGUAACGCGUCUCCCUCCUAAGGAGAAGACUGCGGGUUCGAGUCCCGUACGGAACG
# Variants of: B1
# Test: yeast fitness relative to wild type (ratio to wild type); higher = fitter; tRNA-Arg(CCU), competitive growth, 37 C, YPD
# Outline: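 Amplicons of the tRNA-Arg(CCU) gene were sequenced, 100-nucleotide paired-end, from the start population and from each end population of a pooled yeast competition. The competition, in six parallel replicates, lasted 24 hours in YPD at 37°C. Fitness relative to wild type was calculated from changes in genotype frequencies. Genotypes had to have ≥ 100 starting reads, and estimates < 0.5 were set to 0.5.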
row,Variant,yeast fitness
1,GAUCCGUUGGCGUAAUGGUAGCGCGUCUUCCUCCUAAGGUGAAGACUGCGGGUUCGAGUCCCAUACGGUACG [U2A A21G C29U A40U G63A A69U],≤ 0.5
2,GAUCCGUUGGCGUCAUGGUAACGCGUCUCUCUCGUAAGGAGAAGUCUGCGGGUUCGAGUCCCGUACGGAACG [U2A A14C C30U C34G A45U],≤ 0.5
3,GAUCCGUUGGCGUCAUGGUAACGCGUCUCCCUCCUAAGGAGAAGACUCCGGGUUCGAGUCCCGUACGGAACG [U2A A14C G48C],≤ 0.5
4,GAUCCGUUGGCGUAAUGGUACCGCGUCUCACUCCUAAGGAGAAGACUGAGGGUUCGAGUCCCGUACGGAACG [U2A A21C C30A C49A],≤ 0.5
5,GAUCCGUUGGCGUAGUGGUAACGCGUCUCCGUCCUAAGGUGAAGACUGCGGGUUCGAGUGCCGUACAGAACG [U2A A15G C31G A40U C60G G67A],≤ 0.5
6,GAUCCGUUGGCGUAUUGGUAACGCGUCUCCCUCAUAAGCCGAAGACUGCGGGUUCCAGUCGGGUACGCAACG [U2A A15U C34A G39C A40C G56C C61G C62G G68C],≤ 0.5
7,GAUCCGUUGGCGUAAUGGUGACGCGUCUACCUCCUAAGGAGAAGUCUGCGGGUUCGAGUCCCGUACGGAACG [U2A A20G C29A A45U],0.538
8,GAUCCGUUGGCGUACUGGUAACGCGUCUCGCUCCUAAGGAGAAGACUGCGGGUUCGAGUCCCGUACGGAACG [U2A A15C C30G],≤ 0.5
9,GAUCCGUUGGCGUACUGGUAACGCGUCUCGCUCCUAAGGAGAAGACUGCGGGUUCGAGUCCCGUACCGAACG [U2A A15C C30G G67C],≤ 0.5
10,GAUCCGUUGGCGUUAUGGUAGCGCGUCUCCCUCCUAAGGAGAAGAGUGCGGGUUCGUGUCCCGUAUGGAACG [U2A A14U A21G C46G A57U C66U],0.56
11,GAUCCGUUGGCGUAGUGGUAACGCGUCUCCCUCCUAUGGAGAAGACUGGGGGUUCGAGUCCCGUACGGAACG [U2A A15G A37U C49G],≤ 0.5
12,GAUCCGUUGGCGUUAUGGUAACGCGUCUGCCUCCUAAGGAGAACACUGCGGGUUCGAGUCCCGUACGGAACG [U2A A14U C29G G44C],0.534
13,GAUCCGUUGGCGUAAUGGUCACGCGUCUCCCUCCUAAGGAGAAGACUGCGGGUUCGAGUCCCGUACGUAACG [U2A A20C G68U],1.01
14,GAUCCGUUGGCGUCAUGGUGACGCGUCUCCCUCCUGAGGAGAAGACUGCGGGUUUGAGUCCCGUACGCAACG [U2A A14C A20G A36G C55U G68C],0.595
15,GAUCCGUUGGCGUAAUGGUGACGGGUCUCGCUCCUAAGGAGAAGACUGCGGGUUCGAGUCCCGUACGGAACG [U2A A20G C24G C30G],≤ 0.5
16,GAUCCGUUGGCGUCAUGGUAACGCGUCUCCCUCCUAAGGAGAAGACUGCAGGUUCGAGUCCCCUACGGAACG [U2A A14C G50A G63C],≤ 0.5
17,GAUCCGUUGGCGUAAUGGUAGCGCGUCUGCCUCCUAAGGAGAAGACUGAGGGUUCGAGUCCCGUACAGAACG [U2A A21G C29G C49A G67A],≤ 0.5
18,GAUCCGUUGGCGUAAUGGUUACGCGUCUCCCUCAUAAGGAGAAGACUGCGGGUUCGAGUCUCGUUCGGAACG [U2A A20U C34A C61U A65U],≤ 0.5
19,GAUCCGUUGGCGUAAUGGUAGCGCGUCUUCCUCCUAAGGUGAAGACUGGGGGUUCGAGUCCCGUACGGAACG [U2A A21G C29U A40U C49G],≤ 0.5

row,Variant,yeast fitness
1,GAUCCGUUGGCGUAAUGGUAACGCGUCUCCCUCCUACGGAGAAGACUGCGGGUUCGCGUUCCGUACGGAACG [U2A A37C A57C C60U],≤ 0.5
2,GAUCCGUUGGCGUAAUGGUAUCGCGUCUCCCUCCUAAGGAGAAGACUGCGGGUACCAGUCCCGUACGGAACG [U2A A21U U54A G56C],0.646
3,GAUCCGUUGGCGUAAUGGUCACGCGUCUCCCUCCUAAGGGGAAGACUGCGGGUUCGAGUCCCGUACGGAACG [U2A A20C A40G],0.633
4,GAUCCGUUGGCGUAAUGGUGACGCGUCUCCCUCCUAAGGAGAAGACUGUGGGUUCGAGUCCCGUACGGAACG [U2A A20G C49U],0.605
5,GAUCCGUUGGCGUAAUGGUAACGCGUCUCCCUCCUCAGGAGAAGACUGCGGGUUCGAGUCCCGUACGGAACG [U2A A36C],0.518
6,GAUCCGUUGGCGUAAUGGUAACGCGUCUCCCUCCUUAGGAGAAGACUGCGGGUUCGAGUCCCGUACGGAACG [U2A A36U],0.596
7,GAUCCGUUGGCGUAAUGGUUACGCGUCUCACUCCUUAGGAGAAGACUGCGGGUUCGAGUUCCGUACGGCACG [U2A A20U C30A A36U C60U A69C],≤ 0.5
8,GAUCCGUUGGCGUAAUGGUAACGCGUCUCCCUCCUAAGGUGAAGACUGCGGGUUCGAGUCCCGUCCGGAACG [U2A A40U A65C],≤ 0.5
9,GAUCCGUUGGCGUAAUGGUACCGCGUCUCCGUCCUAAGGAGACGACUGCGGGUUCGAGUCCCGUACGGAACG [U2A A21C C31G A43C],≤ 0.5
10,GAUCCGUUGGCGUAAUGGUAGCGCGUCUCCCUCCUAAGGAGAACACUGCGGGUUCGAGGCUCGUACGGAACG [U2A A21G G44C U59G C61U],≤ 0.5
11,GAUCCGUUGGCGUAAUGGUCACGCGUCUCCCUCCUAAGGAGAAGACUCCGGGUUCGAGUCCCGUACCGAACG [U2A A20C G48C G67C],≤ 0.5
12,GAUCCGUUGGCGUGAUGGUAAGGCGUCUCGCUCCUAAGGAGAAGACAGCGGGUUCGAGUCCCGUACGGAACG [U2A A14G C22G C30G U47A],≤ 0.5
13,GAUCCGUUGGCGUAAUGGUCACGCGUCUCCCUCCUAGGGAGAAGACUGCGGGUUCGAGUCCCGUACGGAACG [U2A A20C A37G],0.529
14,GAUCCGUUGGCGUAAUGGUCACGCGUCUCCCUCCUAAGGAGAAGACUGCGGGUUUGAGUCCCGUACGGAACG [U2A A20C C55U],0.582
15,GAUCCGUUGGCGUUAUGGUAACGCGUCUCCCUCCUAAGGAGAAGAUUGCGGGUUCGAGUCCCGUACGGAACG [U2A A14U C46U],0.595
16,GAUCCGUUGGCGUAAUGGUAACGCGUCUCCCUCCUAAGGGGAAGACUGCGGGUUCGAGUCCCGUACGGAACG [U2A A40G],0.932
17,GAUCCGUUGGCGUAAUGGUAUCGCGUCUCCCUCCUAAGGAGGAGACUGCGGGUUCGAGUCCCGUACGGAACG [U2A A21U A42G],≤ 0.5
18,GAUCCGUUGGCGUAAUGGUACCGCGUCUUCCUCCUAAGGAGAAGACUGCGAGUUCGAGUCCCGUACGGAACG [U2A A21C C29U G51A],0.574
19,GAUCCGUUGGCGUAAUGGUACCGAGUCUCCCUACUAAGGAGAAGACUCCGGGUUCGAGUCCCGUACGGAACG [U2A A21C C24A C33A G48C],≤ 0.5
